Laboratory results published in ChEMBL document CHEMBL2021854, “2-Aminopyrimidine based 4-aminoquinoline anti-plasmodial agents. Synthesis, biological activity, structure-activity relationship and mode of action studies” (Eur J Med Chem, 2012).

How the values were obtained:
[1] = Inhibition of beta-hematin formation assessed as Ferriprotoporphyrin IX biomineralisation at 1 mg/ml after 24 hrs; format: functional
How it was run: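 Hemin chloride (0.5 mg/ml in DMSO) mixed with 0.5 M sodium acetate buffer pH 4.4 and drug or solvent control, incubated 37 °C for 24 h. Pellet washed with DMSO to remove unreacted hemin, dissolved in 0.1 N NaOH, absorbance read at 405 nm; percent inhibition relative to control. Highest concentration tested 1 mg/ml.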

Plasmodium falciparum [2] = assay: Antiplasmodial activity chloroquine-sensitive Plasmodium falciparum 3D7 infected in human A+ erythrocytes assessed as inhibition of [3H]-hypoxanthine incorporation after 24 hrs by scintillation counting; format: functional, organism-based
Plasmodium falciparum [3] = assay: Resistant factor, ratio of IC50 for chloroquine-resistant Plasmodium falciparum K1 to IC50 for chloroquine-sensitive Plasmodium falciparum 3D7; format: functional
How it was run: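 Resistance factor computed as IC50 against K1 divided by IC50 against 3D7, both from the [3H]hypoxanthine incorporation assay.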

Plasmodium falciparum [4] = assay: Antiplasmodial activity chloroquine-resistant Plasmodium falciparum K1 infected in human A+ erythrocytes assessed as inhibition of [3H]-hypoxanthine incorporation after 24 hrs by scintillation counting; format: functional, organism-based
[5] = test system: Feline infectious peritonitis virus; assay: Antiviral activity against FIPV infected in cat CRFK cells assessed as inhibition of virus-induced cytopathic effect after 4 days by colorimetric formazan-based MTS assay; format: functional, cell-based; settings: Alphacoronavirus 1, CRFK, 96 h
[6] = Cytotoxicity against cat CRFK cells assessed as cell viability by colorimetric formazan-based MTS assay; set-up: species or system Felis catus; settings: CRFK cells
Felid alphaherpesvirus 1 = assay: Antiviral activity against Feline herpesvirus infected in cat CRFK cells assessed as inhibition of virus-induced cytopathic effect after 4 days by colorimetric formazan-based MTS assay; format: functional, organism-based; settings: Felid alphaherpesvirus 1, CRFK, 96 h
[7] = test system: Vesicular stomatitis virus; assay: Antiviral activity against Vesicular stomatitis virus infected in HEL cells assessed as inhibition of virus-induced cytopathogenicity after 4 days; format: functional, organism-based; settings: 96 h
How it was run: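 Confluent HEL or HeLa monolayers infected with 100 CCID50 of virus in the presence of varying compound concentrations.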

HeLa = assay: Cytotoxicity against human HeLa cells assessed as cell viability by colorimetric formazan-based MTS assay
[8] = Cytotoxicity against human HEL cells assessed as minimum compound concentration required to causes microscopically detectable alteration of normal cell morphology; format: cell-based
How it was run: (§1)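 Confluent, non-proliferating cell cultures were exposed to the compounds. The endpoint was the minimum concentration producing a microscopically detectable alteration of normal cell morphology.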

Human alphaherpesvirus 3 = assay: Antiviral activity against […] expressing thymidine kinase infected in HEL cells assessed as reduction of virus plaque formation after 4 days; format: functional, cell-based; settings: Human alphaherpesvirus 3, strain Oka vaccine, 96 h
Influenza A virus [9] = assay: Antiviral activity against Influenza A virus H3N2 infected in MDCK cells assessed as inhibition of virus-induced cytopathogenicity after 4 days by colorimetric formazan-based MTS assay; format: functional, organism-based; settings: 96 h
Influenza B virus [10] = assay: Antiviral activity against Influenza B virus infected in MDCK cells assessed as reduction visual scoring of virus-induced cytopathogenicity after 4 days; format: functional, organism-based; settings: 96 h
How it was run: (§2)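 MDCK monolayers infected with 100 CCID50 of influenza A (H1N1 or H3N2) or influenza B, with varying compound concentrations. Cytopathicity read when untreated infected controls reached complete CPE.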

Influenza B virus [11] = assay: Antiviral activity against Influenza B virus infected in MDCK cells assessed as inhibition of virus-induced cytopathogenicity after 4 days by colorimetric formazan-based MTS assay; format: functional, organism-based; settings: 96 h
[12] = Cytotoxicity against MDCK cells assessed as minimum compound concentration required to causes microscopically detectable alteration of normal cell morphology; format: cell-based, Canis lupus familiaris; settings: dog; how it was run: as §1
Influenza A virus [13] = assay: Antiviral activity against Influenza A virus H3N2 infected in MDCK cells assessed as reduction visual scoring of virus-induced cytopathogenicity after 4 days; format: functional, organism-based; settings: 96 h; how it was run: as §2

Compound	inhibition [1] [%]	IC50 (Plasmodium falciparum [2]) [nM]	Ratio IC50 (Plasmodium falciparum [3])	IC50 (Plasmodium falciparum [4]) [nM]	further results
CCOC(=O)c1c(C)nc(Nc2ccccc2Nc2ccnc3cc(Cl)ccc23)nc1-c1ccccc1	53	14800	1.842	27300	
Cc1nc(NCCCNc2ccnc3cc(Cl)ccc23)nc(-c2ccc([N+](=O)[O-])cc2)c1C(=O)OC(C)C	94	500	0.3518	176	
Cc1nc(NCCCNc2ccnc3cc(Cl)ccc23)nc(-c2ccccc2[N+](=O)[O-])c1C(=O)OC(C)C	89	1960	0.1173	229	
CCOC(=O)c1c(C)nc(NCCCCCCCCCCNc2ccnc3cc(Cl)ccc23)nc1-c1ccccc1		1780	0.2744	488	
CCOC(=O)c1c(C)nc(NCCCC(C)CNc2ccnc3cc(Cl)ccc23)nc1-c1ccccc1 (stereo not drawn)		287	3	860	
CCOC(=O)c1c(C)nc(NCCCCCCCNc2ccnc3cc(Cl)ccc23)nc1-c1ccccc1	89	1130	0.544	618	
CCOC(=O)c1c(C)nc(Nc2ccc(Nc3ccnc4cc(Cl)ccc34)cc2)nc1-c1ccccc1	100	644	9.6	6190	
N[C@H]1C(C(=O)O)=CC=C[C@@H]1O					EC50 [5]: 8.1 µg/mL; CC50 [6]: > 100 µg/mL; EC50 (Felid alphaherpesvirus 1): 5.2 µg/mL
O=c1[nH]c(=O)n([C@H]2C[C@H](O)[C@@H](CO)O2)cc1/C=C/Br [BRIVUDINE]					EC50 [7]: > 250000 nM; CC50 (HeLa): 362000 nM; MCC [8]: > 250 µM; EC50 (Human alphaherpesvirus 3): 19 nM
CC(=O)N[C@H]1[C@@H](OP(=O)(O)OP(=O)(O)OC[C@H]2O[C@@H](n3ccc(=O)[nH]c3=O)[C@H](O)[C@@H]2O)O[C@H](CO)[C@@H](O)[C@@H]1O[C@@](C)(OP(=O)(O)O)C(=O)O					EC50 [5]: 1.5 µg/mL; CC50 [6]: 15.8 µg/mL; EC50 (Felid alphaherpesvirus 1): 0.8 µg/mL
Cc1nc(NCCCCNc2ccnc3cc(Cl)ccc23)nc(-c2cccc([N+](=O)[O-])c2)c1C(=O)OC(C)C	92	697	0.2756	192	
CCOC(=O)c1c(C)nc(NCCCCCCCCNc2ccnc3cc(Cl)ccc23)nc1-c1ccccc1	56	252	2.047	516	
CC(N)C12CC3CC(CC(C3)C1)C2 (stereo not drawn) [RIMANTADINE]					EC50 (Influenza A virus [9]): > 200000 nM; EC50 (Influenza B virus [10]): > 200000 nM; EC50 (Influenza B virus [11]): > 200000 nM; MCC [12]: > 200 µM; EC50 (Influenza A virus [13]): > 200000 nM
CCOC(=O)c1c(C)nc(NCCCCCCCCCCCCNc2ccnc3cc(Cl)ccc23)nc1-c1ccccc1		265	3.22	854	
Nc1nc(O)c2ncn(COC(CO)CO)c2n1 [GANCICLOVIR]					EC50 [5]: > 100000 nM; CC50 [6]: > 100000 nM; EC50 [7]: > 100000 nM; CC50 (HeLa): 222000 nM; MCC [8]: > 100 µM; EC50 (Felid alphaherpesvirus 1): 4100 nM
C[C@H]1[C@H](OC(=O)CCC(=O)O)O[C@@H]2O[C@@]3(C)CC[C@H]4[C@H](C)CC[C@@H]1[C@@]24OO3 [ARTESUNATE]		5.3	0.5418	2.8	
Nc1nc2c(ncn2COCCO)c(=O)[nH]1 [ACYCLOVIR]					EC50 [7]: > 250000 nM; CC50 (HeLa): 541000 nM; MCC [8]: > 250 µM
CCOC(=O)c1c(C)nc(NCC(C)Nc2ccnc3cc(Cl)ccc23)nc1-c1ccccc1 (stereo not drawn)	35	15900	1.7683	28100	
